Experimental data collected from several papers.
Protocols differ between the studies behind these lines.
Target: Serine/threonine-protein kinase/endoribonuclease IRE1 (ERN1, Homo sapiens, UniProt O75460)

Compound | effect on | method | tested at | remaining binding [%]
COc1ncc2cc3ccccc3nc2c1C#N | cell-free assay | competition with immobilised ligand | 5 µM | 93
COc1cccc(CNC(=O)c2nc3scc(COCc4ccc(C(=O)O)cc4)c3c(=O)[nH]2)c1 | cell-free assay | competition with immobilised ligand | 1 µM | 89.7
O=C(NCC1CCOCC1)c1n[nH]cc1NC(=O)c1c(F)cccc1F | binding | competition with immobilised ligand | 1 µM | 65
Nc1ncc2c(n1)-c1c([nH]c3ccc(C#CC4CC4)cc13)CCCC2 | binding | competition with immobilised ligand | 1 µM | 100
CNCc1ccccc1-c1csc([C@@H](C)Nc2nc(C)nc3cc(OC)c(OC)cc23)c1 | cell-free assay | competition with immobilised ligand | 1 µM | 100
F[C@@H]1CCN(c2nccc(-c3cnn4ncccc34)n2)C1 | binding |  | 1 µM | 83
CCN1CCN(Cc2ccc(C(=O)Nc3ccc(C)c(Oc4ccc5c(c4)CC(=O)N5)c3)cc2C(F)(F)F)CC1 | binding | competition with immobilised ligand | 1 µM | 100
Cc1cnc(Nc2ccc(C(=O)N3CCC(N4CCCC4)CC3)cc2)nc1-c1cc2ccccc2s1 | binding | competition with immobilised ligand | 1 µM | 24
CCOCCn1cc(C(=O)Nc2ccc(-n3nc(-c4cccnc4)cc3C(F)(F)F)cn2)ccc1=O | cell-free assay | competition with immobilised ligand | 1 µM | 87
O=C(NCCCN1CCOCC1)c1ccc(Nc2nccc(-c3cc4ccccc4s3)n2)cc1 | binding | competition with immobilised ligand | 1 µM | 52
Cc1cnn2ncc(-c3ccnc(N(C)C)n3)c2c1 | binding |  | 1 µM | 100
CN1CCN(c2cnc3c(C4CCN(C(=O)c5ccc(OC(F)(F)F)cc5N)CC4)ncnc3c2)CC1 | cell-free assay | competition with immobilised ligand | 1 µM | 99
N[C@@H]1CCN(c2nccc(-c3cnn4ncccc34)n2)C1 | binding |  | 1 µM | 100
COc1cnc(Nc2cccc(S(N)(=O)=O)c2)nc1N1CCN(c2ccccc2)C(=O)C1 | binding | competition with immobilised ligand | 1 µM | 78
Cc1cc(NC(=O)c2cccc(S(F)(F)(F)(F)F)c2)cc(-n2ccn3nc(-c4cccnc4)cc23)c1 | cell-free assay | competition with immobilised ligand | 1 µM | 99.2
CC1CCCN1c1nccc(-c2cnn3ncccc23)n1 (stereo not drawn) | binding |  | 1 µM | 100
O=C(c1ccc(Nc2ncc(Cl)c(-c3cc4ccccc4s3)n2)cc1)N1CCC(N2CCCC2)CC1 | binding | competition with immobilised ligand | 1 µM | 37
COc1ccnn2ncc(-c3ccnc(N(C)C)n3)c12 | binding |  | 1 µM | 100
O=C(NCc1ncc(C(F)(F)F)cc1Cl)c1ccc2c(c1)C1(CCS(=O)(=O)CC1)[C@@H](C1CC1)N2S(=O)(=O)c1ccc(F)cc1 | cell-free assay | competition with immobilised ligand | 1 µM | 65
CN(c1nccc(-c2cnn3ncccc23)n1)C1CC1 | binding |  | 1 µM | 100
C[C@@H](c1ccc(-n2cnc3c(N)ncnc32)cc1)N1CCc2nn(C)c(Cc3ccccc3)c2C1=O | binding | competition with immobilised ligand | 0.1 µM | 72
